Values after ≈ are worked out from the molar mass of the structure shown. Active and inactive are the calls of the source. No cut-off for these calls is given here.
How the values were obtained:
[1] = molecular target: Exportin-1 (Homo sapiens) (UniProt O14980); test: Inhibition of CRM1-mediated nucleocytoplasmic transport of RevM5 mutant in HEK293 cells assessed as RevM5-GFP nuclear localization at 2 ug/ml after 2 hrs by fluorescence microscopy; format: cell-based
Procedure, shortened: (§1)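 HEK 293T cells in 96-well trays were transfected with pRevM5-GFP by calcium phosphate, and compound was added one day later. RevM5-GFP distribution was scored by fluorescence microscopy 2 h after addition. Mainly nuclear localization was scored positive; cytoplasmic localization was scored negative.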

[2] = molecular target: Exportin-1 (Homo sapiens) (UniProt O14980); test: Inhibition of CRM1-mediated nucleocytoplasmic transport of HIV1 RevM5 mutant in human HeLa cells assessed as HIV1 RevM5-GFP nuclear localization at 10 ug/ml after 2 hrs by fluorescence microscopy; format: cell-based
Procedure, shortened: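 HeLa cells, grown in DMEM with 10% heat-inactivated FCS, 2 mM L-glutamine, 0.1% bicarbonate and gentamicin, were plated on glass-bottom dishes and transfected to express RevM5-GFP. RevM5-GFP is a Rev mutant that stays cytoplasmic but can still enter the nucleus. Compound was added, and after 2 h cellular RevM5-GFP distribution, nuclear versus cytoplasmic, was read by fluorescence microscopy with DIC images.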

HeLa [3] = test: Inhibition of Rev-BFP/CRM1-EYFP interaction in human HeLa cells assessed as Rev-BFP/CRM1-EYFP nuclear colocalization at 10 ug/mL after 120 mins by fluorescence microscopy; format: cell-based
Procedure, shortened: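 HeLa cells on glass-bottom dishes, about 50% confluent, were co-transfected with Rev-BFP and CRM1-EYFP. One day later cells were washed with PBS and treated with compound in complete DMEM. Nucleolar co-localization of CRM1-EYFP with Rev was examined by live confocal microscopy at 30, 120 and 180 min and 24 h.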

HeLa [4] = test: Inhibition of Rev-BFP/CRM1Cys528Ser-EYFP mutant interaction in human HeLa cells assessed as Rev-BFP/CRM1Cys528Ser-EYFP nuclear colocalization at 10 ug/mL after 2 hrs by fluorescence microscopy; format: cell-based
Procedure, shortened: (§2)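 HeLa cells were co-transfected with Rev-BFP and the EYFP-CRM1 Cys528 mutant. One day after transfection they were washed with PBS and treated with compound in complete DMEM. Co-localization was followed by live-cell confocal microscopy at 30, 120 and 180 min and 24 h.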

[5] = molecular target: Exportin-1 (Homo sapiens) (UniProt O14980); test: Inhibition of CRM1-mediated nucleocytoplasmic transport of RevM5 mutant in HEK293 cells assessed as RevM5-GFP nuclear localization at 10 ug/ml after 2 hrs by fluorescence microscopy; format: cell-based; procedure, shortened: as §1
[6] = molecular target: Exportin-1 (Homo sapiens) (UniProt O14980); test: Inhibition of CRM1-mediated nucleocytoplasmic transport of RevM5 mutant in HEK293 cells assessed as RevM5-GFP nuclear localization at 0.08 ug/ml after 2 hrs by fluorescence microscopy; format: cell-based; procedure, shortened: as §1
[7] = tested on: Human immunodeficiency virus 1; test: Antiviral activity against HIV1 NL4-3 infected in HEK293T cells assessed as inhibition of virion-associated p24 antigen production after 24 hrs by ELISA; format: functional, organism-based
Procedure, shortened: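 HEK 293T cells in DMEM with 10% heat-inactivated FCS were transfected with the HIV-1 molecular clone NL4-3 by calcium phosphate. Compounds were added at a range of concentrations. Virus-associated p24 antigen in the supernatant was measured by ELISA 24 h after compound addition.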

[8] = tested on: Human immunodeficiency virus 1; test: Antiviral activity against HIV1 3B infected in human OM10.1 cells assessed as inhibition of TNF-alpha-induced viral p24 production at 5 ug/mL after 48 hrs by ELISA; format: functional; parameters: scale not given: the % may be the effect or the level left
Procedure, shortened: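 OM10.1 cells chronically infected with HIV-1(IIIB), grown in RPMI 1640 with 10% FCS, were washed twice to remove cell-free virus and seeded at 120,000 cells/well with compound. Cultures were stimulated with 1 ng/ml TNF-α and incubated 48 h at 37 °C. Supernatant p24 was measured by ELISA.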

[9] = Cytotoxicity against HIV1 3B infected human OM10.1 cells at 10 ug/mL after 48 hrs by MTT assay; format: cell-based
Procedure, shortened: (§3)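 Cytotoxicity was read by MTT viability staining on the same TNF-α-stimulated (1 ng/ml), twice-washed HIV-1(IIIB) chronically infected OM10.1 cultures (120,000 cells/well). Compound was present throughout the 48 h incubation at 37 °C.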

[10] = Cytotoxicity against HIV1 3B infected human OM10.1 cells at 20 ug/mL after 48 hrs by MTT assay; format: cell-based; procedure, shortened: as §3
HeLa [11] = test: Inhibition of Rev-BFP/CRM1Cys528Ser-EYFP mutant interaction in human HeLa cells assessed as Rev-BFP/CRM1Cys528Ser-EYFP nuclear colocalization after 2 hrs by fluorescence microscopy; format: cell-based; procedure, shortened: as §2
[12] = molecular target: Exportin-1 (Homo sapiens) (UniProt O14980); test: Inhibition of CRM1-mediated nucleocytoplasmic transport of RevM5 mutant in HEK293 cells assessed as RevM5-GFP nuclear localization at 0.4 ug/ml after 2 hrs by fluorescence microscopy; format: cell-based; procedure, shortened: as §1

Exportin-1 (Homo sapiens), sequence (O14980 whole entry): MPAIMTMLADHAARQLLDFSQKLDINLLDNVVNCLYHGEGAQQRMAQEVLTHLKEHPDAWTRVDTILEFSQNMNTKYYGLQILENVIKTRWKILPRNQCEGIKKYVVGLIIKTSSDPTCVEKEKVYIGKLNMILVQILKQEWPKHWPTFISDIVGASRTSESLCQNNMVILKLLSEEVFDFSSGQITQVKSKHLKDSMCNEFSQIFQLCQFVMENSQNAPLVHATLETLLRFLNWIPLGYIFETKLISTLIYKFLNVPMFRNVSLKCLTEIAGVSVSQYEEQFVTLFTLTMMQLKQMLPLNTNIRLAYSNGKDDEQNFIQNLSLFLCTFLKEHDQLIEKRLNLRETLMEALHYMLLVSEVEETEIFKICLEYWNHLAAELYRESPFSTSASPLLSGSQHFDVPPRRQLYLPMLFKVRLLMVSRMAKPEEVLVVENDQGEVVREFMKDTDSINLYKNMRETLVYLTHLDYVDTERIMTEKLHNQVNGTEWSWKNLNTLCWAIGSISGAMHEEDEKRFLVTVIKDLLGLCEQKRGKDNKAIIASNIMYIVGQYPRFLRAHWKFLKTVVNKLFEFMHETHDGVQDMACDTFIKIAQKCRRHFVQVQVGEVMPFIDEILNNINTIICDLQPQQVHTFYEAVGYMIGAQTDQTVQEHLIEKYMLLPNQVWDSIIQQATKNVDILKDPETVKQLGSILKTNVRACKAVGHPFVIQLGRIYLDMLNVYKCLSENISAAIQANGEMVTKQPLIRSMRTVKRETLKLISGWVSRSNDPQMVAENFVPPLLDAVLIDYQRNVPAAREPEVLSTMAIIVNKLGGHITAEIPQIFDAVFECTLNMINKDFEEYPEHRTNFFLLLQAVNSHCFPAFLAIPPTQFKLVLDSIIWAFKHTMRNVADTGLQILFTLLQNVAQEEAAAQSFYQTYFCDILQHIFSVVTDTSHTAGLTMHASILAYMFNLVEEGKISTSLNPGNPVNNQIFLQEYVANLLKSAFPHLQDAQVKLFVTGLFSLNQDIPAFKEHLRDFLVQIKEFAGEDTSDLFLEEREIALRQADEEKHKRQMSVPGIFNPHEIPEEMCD

Structure (SMILES)	Activity [1]	Activity [2]	Activity (HeLa [3])	Activity (HeLa [4])	Activity [5]	Activity [6]	EC50 ([7]; Human immunodeficiency virus 1, NL4-3, HEK-293T) [µg/mL]	Activity [8] [%]	Activity [9]	Activity [10]	Activity (HeLa [11])	Activity [12]	Activity ([7]; HEK-293T)
CCOC(=O)/C=C\n1nnc(-c2cccc(Cl)c2)n1	Active	Active	Active	inactive	Active	inactive	0.2 (≈ 0.718 µM)	94	Toxic	Toxic			
Clc1cccc(-c2nnn[nH]2)c1	inactive	inactive			inactive	inactive					inactive	inactive	inactive
